PGC1a Ac signal: raises PGC1a acetylation signal in U2OS cells | U2OS PGC1a acetylation AlphaScreen, overnight | 350,000 tested, 0.21% active | activation, % at 15.6 µM | AID 651723;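 active = every replicate reaching activation of at least 50%, whatever the mean replicate activation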;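 note: hits raise the AlphaScreen acetylation signal above neutral controls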
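System: Flag-PGC1a/GCN5 U2OS cells | Quantity: 7000 cells/well | Times: Overnight compound treatment, 37 °C | Measured by: AlphaScreen proximity luminescence, anti-acetyl-lysine antibody | Dosing: One concentration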
Numbers without * were called inactive. The full list was thinned out, with hits kept by preference.

SMILES | PGC1a Ac signal
O=C(Nc1ccc(F)cc1F)N1CCCN(c2ccc([N+](=O)[O-])cn2)CC1 | 94.1*
COc1ccc(C2(NC(C)=O)CCN(C(=O)CCC(=O)O)CC2)cc1 | -49.5
O=Nc1c2nc3ccccc3n(O)c-2c2ccccc12 | 61.0*
COc1cccc(N2C(=NC(=O)c3ccccc3)SC3CS(=O)(=O)CC32)c1 (configuration not stated) | -40.9
O=C(NCc1cccnc1)/C(=C/c1ccc(-c2ccc(Cl)cc2)o1)S(=O)(=O)c1ccccc1 | 359.7*
CC(C)Oc1ccc2nnnn2n1 | -49.0
O=C(O)c1cccc(N2C(=O)CSC2c2c(F)cccc2Cl)c1 (configuration not stated) | 56.3*
CC1(C)OC(C)(C)/C(=C\c2ccc(OCC(N)=O)cc2)C1=O | -45.8
CCOC(=O)CSc1nc2cc3c(cc2cc1C#N)OCCO3 | -40.3
CC1=C(C(N)=O)C(c2ccccc2)n2nc(-c3ccncc3)nc2N1 (configuration not stated) | 59.8*
COc1ccc(/C=N/NC(=O)Cn2cnc3ccccc3c2=O)cc1OC | -52.6
COc1ccc(-c2onc(C)c2-c2ccc(C(=O)OC(C)C)o2)c(O)c1 | -74.1
CC(C)c1ccc(-c2nnn(CC(=O)N3CCCCC3)n2)cc1 | -40.1
CCCC[C@@]1(C2CCCC2)Cc2cc(OCC(=O)O)c(Cl)c(Cl)c2C1=O | -95.0
Oc1ccccc1/C=N/Nc1nc2ccccc2o1 | -41.2
CCOCCn1c(N2CCN(c3ccccc3)CC2)nc2c1c(=O)n(C)c(=O)n2C | 53.8*
CC1(C)CC(=O)C=C(NCc2ccco2)C1 | -40.3
O=C(Nc1cccc(F)c1)N1C[C@@H]2N[C@H](C1)C2c1ccc(-c2ccc(F)cc2)cc1 (some centres not stated) | 73.3*
COc1ccc(OC)c(-n2c(-c3ccc(C)cc3)n[nH]c2=S)c1 | 69.8*
CC1OC2CC(=O)OC2C2=C1C(=O)c1c(O)cccc1C2=O (configuration not stated) | -78.4
COc1ccc(N(CC(=O)Nc2ccccc2Cl)S(=O)(=O)c2ccc(C)cc2)cc1OC | -45.1
C[C@H]1CN([C@@H](C)CO)C(=O)Cc2cc(NC(=O)Nc3ccccc3)ccc2O[C@@H]1CN(C)Cc1ccccc1 | -50.0
CC(C)(C)c1ccc(C(=O)NCCN2CCOCC2)cc1 | -64.8
COC(=O)c1cccc(NC(=O)CSc2nnc(C)n2C)c1 | -47.3
CCC(=O)NC(c1cccs1)c1ccc2cccnc2c1O (configuration not stated) | -47.4
SMILES | PGC1a Ac signal
COc1ccc(C#Cc2cnc3c(c2)C(=O)N([C@H](C)CO)C[C@H](C)[C@H](CN(C)S(=O)(=O)c2cccc(F)c2)O3)cc1OC | 123.0*
COc1ccc(S(=O)(=O)N(C)C[C@@H]2Oc3cc(C#CC4CC4)ccc3S(=O)(=O)N([C@H](C)CO)C[C@H]2C)cc1 | 58.9*
Cc1ccc(S(=O)(=O)N(C)C[C@@H]2Oc3cc(C#Cc4ccncc4)ccc3S(=O)(=O)N([C@@H](C)CO)C[C@H]2C)cc1 | -59.6
O=C(COc1ccccc1)N1CCN=C1SCc1ccccc1 | -42.6
COc1ccc(OC)c(NC(=O)C2C(C(=O)O)C3(Cl)C(Cl)=C(Cl)C2(Cl)C3(Cl)Cl)c1 (configuration not stated) | -41.7
CN(C)c1ncnc2c1ncn2C1OC(CO)C(O)C1O (configuration not stated) | -49.5
CCOC(=O)C1=C(C)NC(=O)NC1c1ccccc1Cl (configuration not stated) | 57.3*
CCOC(=O)C(=Cc1ccc(OCc2ccc([N+](=O)[O-])cc2)c(OC)c1)C(=O)OCC | -57.1
COc1ccccc1-c1ccc(C2[C@@H]3CN(Cc4cccc(F)c4)C[C@H]2N3)cc1 (some centres not stated) | 71.9*
C[C@@H]1CN([C@@H](C)CO)S(=O)(=O)c2ccc(C#CC3CCCCC3)cc2O[C@H]1CN(C)Cc1cccnc1 | -59.9
Cc1cccc(C)c1NC(=O)CS(=O)CC(=O)Nc1ccc(F)cc1F (configuration not stated) | 57.0*
O=C(Cc1ccccc1)N1CCN(c2ccc([N+](=O)[O-])cc2)CC1 | 117.6*
CC1CCCN(C(=O)Cc2ccc(F)cc2)C1 (configuration not stated) | -75.3
CN(CCc1ccccc1)C(=O)c1ccc(NC(=O)Cc2ccc(NC(=O)C3CCN(C(=O)C4CCCCC4)CC3)cc2)cc1 | -42.1
Cc1sc2ncnc(N3CCC(C(=O)NNC(=O)COc4ccc(Cl)cc4)CC3)c2c1C | -45.9
COCc1ccc(CN2CCC(n3nccc3NC(=O)c3ccc4c(c3)OCO4)CC2)o1 | 54.1*
Cc1cc(S(=O)(=O)NC(C)C)ccc1OCC(=O)Nc1ccc2c(c1)OCCO2 | -110.5
CCOC(=O)C1CN(S(=O)(=O)c2ccc(C)cc2)c2cc(S(=O)(=O)CC)ccc2O1 (configuration not stated) | 53.6*
COC(=O)/C=C/c1cnc2ccccc2c1 | -43.0

Compound activity: PubChem, Broad Institute
